Published values of several laboratories.
Compare with care: the assays were run in different laboratories.
Target: Receptor-interacting serine/threonine-protein kinase 4 (RIPK4, Homo sapiens, UniProt P57078)
Residues used in one study (P57078 1-832): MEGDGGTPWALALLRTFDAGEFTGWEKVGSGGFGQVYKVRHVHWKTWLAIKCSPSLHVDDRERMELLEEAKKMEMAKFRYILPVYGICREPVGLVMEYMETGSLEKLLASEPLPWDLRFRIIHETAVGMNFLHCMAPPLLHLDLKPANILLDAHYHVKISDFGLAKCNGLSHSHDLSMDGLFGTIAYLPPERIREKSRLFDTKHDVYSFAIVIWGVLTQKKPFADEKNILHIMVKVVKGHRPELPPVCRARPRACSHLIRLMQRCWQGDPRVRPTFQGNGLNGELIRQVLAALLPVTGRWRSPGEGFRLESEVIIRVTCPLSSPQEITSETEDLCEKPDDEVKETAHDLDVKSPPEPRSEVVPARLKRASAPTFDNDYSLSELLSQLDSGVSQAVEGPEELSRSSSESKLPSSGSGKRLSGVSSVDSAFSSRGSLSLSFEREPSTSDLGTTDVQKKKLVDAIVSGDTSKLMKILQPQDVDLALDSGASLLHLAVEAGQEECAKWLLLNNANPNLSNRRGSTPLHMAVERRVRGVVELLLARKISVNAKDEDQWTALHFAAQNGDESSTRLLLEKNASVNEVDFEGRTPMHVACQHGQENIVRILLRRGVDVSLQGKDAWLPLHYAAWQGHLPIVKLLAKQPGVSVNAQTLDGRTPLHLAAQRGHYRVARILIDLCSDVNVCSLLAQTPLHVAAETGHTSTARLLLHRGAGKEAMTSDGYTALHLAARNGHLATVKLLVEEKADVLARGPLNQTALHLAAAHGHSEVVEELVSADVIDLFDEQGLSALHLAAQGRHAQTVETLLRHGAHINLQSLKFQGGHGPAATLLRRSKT

N#CC1(c2ccccn2)CCN(Cc2cc(C(=O)N3CCCC3)c(=O)n3ccccc23)CC1  remaining binding (cell-free assay; competition with immobilised ligand; 1 µM): 100%
Cc1cnn2ncc(-c3ccnc(N(C)C)n3)c2c1  remaining binding (binding; 1 µM): 80%
CS(=O)(=O)N1CCCC(NC(=O)[C@H](CCC2CCCCC2)NC(=O)c2ccc(CNc3ncnc4c3nnn4-c3ccccc3)cc2)C1 (stereo partly drawn)  remaining binding (cell-free assay; competition with immobilised ligand; 0.1 µM): 100%
O=C(NCCCN1CCOCC1)c1ccc(Nc2nccc(-c3cc4ccccc4s3)n2)cc1  remaining binding (binding; competition with immobilised ligand; 1 µM): 47%
c1cncc(-c2cccc(Nc3nccc(NC4CCCCC4)n3)c2)c1  remaining binding (binding; competition with immobilised ligand; 10 µM): 53%
COc1ncc2cc3ccccc3nc2c1C#N  remaining binding (cell-free assay; competition with immobilised ligand; 5 µM): 100%
O=C(NCCCC1CCCCC1)c1ccc(CNC(=O)c2cnn(-c3ccccc3)c2C(F)(F)F)cc1  remaining binding (cell-free assay; competition with immobilised ligand; 0.1 µM): 58%
O=C(c1ccc(Nc2ncc(Cl)c(-c3ccc(Cl)s3)n2)cc1)N1CCC(N2CCCC2)CC1  remaining binding (binding; competition with immobilised ligand; 1 µM): 8%
C=CC(=O)N1CCC(C(=O)NCC(=O)N2CCN(c3nc(-c4cnc(N)nc4C(F)F)nc(N4CCOCC4)n3)CC2)CC1  remaining binding (binding; competition with immobilised ligand; 1 µM): 76%
CC1CCCN1c1nccc(-c2cnn3ncccc23)n1 (stereo not drawn)  remaining binding (binding; 1 µM): 98%
O=C(c1ccc(Nc2ncc(Cl)c(-c3cc4ccccc4s3)n2)cc1)N1CCC(N2CCCC2)CC1  remaining binding (binding; competition with immobilised ligand; 1 µM): 41%
O=C(Nc1c[nH]nc1C(=O)NC1CCNCC1)c1cc(F)cc(F)c1  remaining binding (binding; competition with immobilised ligand; 1 µM): 100%
N[C@@H]1CCN(c2nccc(-c3cnn4ncccc34)n2)C1  remaining binding (binding; 1 µM): 100%
COc1cnc(Nc2cccc(S(N)(=O)=O)c2)nc1N1CCN(c2ccccc2)C(=O)C1  remaining binding (binding; competition with immobilised ligand; 1 µM): 86%
F[C@@H]1CCN(c2nccc(-c3cnn4ncccc34)n2)C1  remaining binding (binding; 1 µM): 100%
O=S(=O)(NC1CCC(c2cc(F)ccc2F)(S(=O)(=O)c2ccc(Cl)cc2)CC1)C(F)(F)F (stereo not drawn)  remaining binding (cell-free assay; competition with immobilised ligand; 1 µM): 91%
CN(C)c1nccc(-c2cnn3ncccc23)n1  remaining binding (binding; 1 µM): 97%
CN(c1ccnc(CNc2nc(Nc3ccc4c(c3)CC(=O)N4)ncc2C(F)(F)F)n1)S(C)(=O)=O  remaining binding (cell-free assay; competition with immobilised ligand; 1 µM): 6%
FC(F)(F)Oc1cccc(-c2cnc3ccc(-c4ccncc4)nn23)c1  remaining binding (binding; competition with immobilised ligand; 5 µM): 69%
C[C@H]1CCN(c2nccc(-c3cnn4ncccc34)n2)C1  remaining binding (binding; 1 µM): 81%
COc1ccc2c(c1)O[C@H](c1ccc(OC)c(OC)c1)C[C@@H]2NC(=O)C1(c2ccc3c(c2)OC(F)(F)O3)CC1  remaining binding (cell-free assay; competition with immobilised ligand; 1 µM): 75%
